Assay outcomes: PubChem BioAssay, Broad Institute
The entries come from a sample that favours hits as a whole.
XiGFP reactiv – reactivates the inactive X chromosome in mouse fibroblasts; XiGFP mouse fibroblasts, % GFP-positive cells imaging, 3 d; cells co-treated with 5-aza-dC sensitizer; scaled so ellipticine positive control = 100%; activation, % at 7.58 µM; hit rate 0.055% among 360,000; AID 743238;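 active means mean normalized replicate activation at least 10% and every replicate at or above 10%; inconclusive means only one of the two criteria met; inactive means mean below 10% and not all replicates reach 10%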
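System: 68-5-11 XiGFP fibroblast line | Buffer or medium: DMEM containing 5-aza-dC | Compound: Single point | Times: Compounds 3 days, fix/stain 15 min at room temperature | Benchmarks: Positive control ellipticine, 6 µM final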
E-selectin induc – induces E-selectin expression in human endothelial cells; P16581; HUVEC E-selectin immunofluorescence imaging; normalized: neutral wells 0, TNF-alpha wells 100; activation, % at 7.58 µM; hit rate 0.37% among 260,000; AID 686992;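 active means mean E-selectin-positive cell signal at least 10% of the positive control, reached in at least 60% of replicates, without over 20% cell loss; inconclusive means no rule given, readout overlaps actives, possibly toxicity-flagged; inactive means the rest, including those meeting only one limit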
Target sequence (P16581 whole entry, looked up): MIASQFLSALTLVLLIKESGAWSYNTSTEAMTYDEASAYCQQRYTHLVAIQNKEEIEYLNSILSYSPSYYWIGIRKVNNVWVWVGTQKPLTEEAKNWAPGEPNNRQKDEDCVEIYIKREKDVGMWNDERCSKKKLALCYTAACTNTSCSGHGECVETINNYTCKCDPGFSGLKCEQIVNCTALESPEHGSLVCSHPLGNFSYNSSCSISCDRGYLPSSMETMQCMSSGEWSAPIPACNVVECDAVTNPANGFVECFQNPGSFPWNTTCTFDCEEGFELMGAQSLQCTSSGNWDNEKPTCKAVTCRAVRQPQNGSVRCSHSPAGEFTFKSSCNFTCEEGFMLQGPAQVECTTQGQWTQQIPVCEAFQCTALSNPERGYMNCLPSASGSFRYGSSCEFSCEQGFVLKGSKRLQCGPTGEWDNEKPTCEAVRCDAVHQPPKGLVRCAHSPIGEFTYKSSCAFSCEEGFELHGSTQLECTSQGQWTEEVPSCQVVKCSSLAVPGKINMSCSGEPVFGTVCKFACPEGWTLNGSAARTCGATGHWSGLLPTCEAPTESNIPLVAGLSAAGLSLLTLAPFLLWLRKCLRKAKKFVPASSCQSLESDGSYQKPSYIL
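assay system = HUVEC, human umbilical vein endothelial cells | input = 3,000 HUVEC seeded per well | medium = EGM-2 growth medium on 0.1% gelatin-coated wells | dosing = one compound dose added by pin transfer | signal = immunofluorescence imaging | read-out basis = % PE-positive cells | control set = TNF-alpha, DMSO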
A number is an active result.

Screening C[C@]12CCC(=O)C[C@@H]1CC[C@@H]1[C@@H]2CC[C@]2(C)C=CC[C@@H]12 returned XiGFP reactiv inactive and E-selectin induc inactive.
Screening CCC(=O)Oc1cccc(C(=O)Nc2cccc(NC(=O)c3ccco3)c2)c1 returned XiGFP reactiv inactive and E-selectin induc 38.
CCN1/C(=C/c2ccc3cc(C)cc(C)c3[n+]2CC)Sc2cc(C)ccc21 was read as XiGFP reactiv 110.
Screening O=C(C1=NN[C@@H]2C(=O)N(c3cccc(F)c3)C(=O)[C@H]12)c1cnccn1 returned XiGFP reactiv inactive.
For COc1cc(OC)cc(C(=O)N[C@H](C(=O)OCC(=O)Nc2ccc(C(C)C)cc2)C(C)C)c1 the results were XiGFP reactiv inactive and E-selectin induc 64.
`C[C@H](NC(=O)C[C@H]1C[C@@H]2c3cc(NC(=O)C4CCC4)ccc3O[C@@H]2[C@H](CO)O1)c1ccccc1` gave XiGFP reactiv inactive and E-selectin induc inactive.
Screening CCCNC(=O)N1[C@H](CNC(=O)c2ccccc2)[C@@H](c2ccccc2)[C@@H]1CO returned XiGFP reactiv inactive and E-selectin induc inactive.
For COc1ccc(/C=N/NC(=O)Cc2ccc(Cl)cc2)cc1OC the results were XiGFP reactiv inactive.
Screening O=C(CSc1nc(=O)n2ccccc2n1)N1CCCc2ccccc21 returned XiGFP reactiv inactive and E-selectin induc 32.
`C[C@@H]1CN([C@@H](C)CO)C(=O)Cc2cc(NS(=O)(=O)c3cccs3)ccc2O[C@@H]1CN(C)S(=O)(=O)c1ccc(Cl)cc1` gave XiGFP reactiv inactive and E-selectin induc inactive.
`COc1ccc2c3c([nH]c2c1)[C@H](CO)N(S(C)(=O)=O)CC31CCN(C(=O)CN(C)C)CC1` gave XiGFP reactiv inactive and E-selectin induc inactive.
CC(=O)Nc1cccc(C(=O)Nc2cccc(S(=O)(=O)NCc3ccco3)c2)c1 was read as XiGFP reactiv inactive and E-selectin induc inactive.
Screening COc1cc(N2CCCC2)c(OC)cc1/C=C1/NC(=S)NC1=O returned XiGFP reactiv 71.
Screening C[C@@H]1CN([C@H](C)CO)C(=O)Cc2cc(NS(C)(=O)=O)ccc2O[C@H]1CN(C)S(=O)(=O)c1cn(C)cn1 returned XiGFP reactiv inactive and E-selectin induc 389.
C=CC[n+]1c(/C=C2\C=Cc3cc(C)ccc3N2CC)ccc2ccccc21 was read as XiGFP reactiv inactive and E-selectin induc inactive.
Screening COc1cc(OC)cc(C(=O)N[C@H](C(=O)OCC(=O)Nc2ccc(OC)c(OC)c2)C(C)C)c1 returned XiGFP reactiv inactive.
CC=Cc1ccc2n(c1=O)C[C@H]1[C@H](CO)[C@@H](C(=O)NCCC)[C@@H]2N1CC1CC1 (mixture of isomers) was read as XiGFP reactiv inactive and E-selectin induc inactive.
Screening Cc1cc(C)nc(NC(N)=NCCc2ccccc2)n1 returned XiGFP reactiv inactive and E-selectin induc inactive.
O=C(c1cncc(Br)c1)N1CCN(S(=O)(=O)c2ccccc2C(F)(F)F)CC1 was read as XiGFP reactiv inactive and E-selectin induc 33.
Cc1ccc(S(=O)(=O)N(C)C[C@H]2Oc3c(NC(=O)Nc4cccc5ccccc45)cccc3C(=O)N([C@H](C)CO)C[C@@H]2C)cc1 was read as XiGFP reactiv inactive and E-selectin induc inactive.
For CO[C@H]1CC[C@H]2CCN(C)C(=O)[C@@H](C)[C@H](OC)CN(C)C(=O)c3cc(C#N)ccc3OC[C@H]1O2 the results were XiGFP reactiv inactive and E-selectin induc inactive.
Screening C[C@@H]1CN([C@H](C)CO)C(=O)c2cc(NC(=O)C3CC3)ccc2O[C@H]1CN(C)C(=O)Nc1ccc2c(c1)OCO2 returned XiGFP reactiv inactive and E-selectin induc inactive.
Screening C[C@H](CO)N1C[C@H](C)[C@H](CN(C)C(=O)Nc2ccccc2)Oc2ccc(NC(=O)Nc3ccc(C(F)(F)F)cc3)cc2C1=O returned XiGFP reactiv inactive and E-selectin induc inactive.
For CCCNC(=O)N1C[C@@H]2[C@H](c3ccccc31)[C@H](CO)N2C(=O)NC(C)C the results were XiGFP reactiv inactive and E-selectin induc inactive.
COc1ccc(-c2nc3cc(C)c(Br)c(C)n3c2CC(C)(C)C)cc1OC was read as XiGFP reactiv inactive and E-selectin induc 177.
COC(=O)c1noc(C)c1-c1ccnn1C(=O)c1ccc(C)cc1 was read as XiGFP reactiv inactive and E-selectin induc 29.
For C[C@H]1CN([C@@H](C)CO)C(=O)Cc2cc(NS(C)(=O)=O)ccc2O[C@@H]1CN(C)Cc1ccc(Oc2ccccc2)cc1 the results were XiGFP reactiv inactive and E-selectin induc 169.
CCN(CC)CCNC(=O)c1cc2c(=O)n(CC)c3ccccc3c2s1 was read as XiGFP reactiv inactive and E-selectin induc 63.
For C[C@H](CO)N1C[C@H](C)[C@H](CN(C)Cc2ccc(C(=O)Nc3ccccc3N)cc2)Oc2c(NC(=O)c3ccncc3)cccc2C1=O the results were XiGFP reactiv inactive and E-selectin induc inactive.
`CCC(=O)Oc1ccc(NC(=O)c2ccco2)cc1` gave XiGFP reactiv inactive and E-selectin induc inactive.
`COc1ccccc1C(=O)Nc1ccc2c(c1)C(=O)N(C)C[C@@H](OC)[C@H](C)CN(CC1CC1)[C@H](C)CO2` gave XiGFP reactiv inactive and E-selectin induc inactive.
CCN1[C@@H]2Cn3c(ccc(C4=CCCCC4)c3=O)[C@H]1[C@@H](C(=O)NCC(F)(F)F)[C@@H]2CO was read as XiGFP reactiv inactive.
`O=C(NCc1ccccc1)c1cc(C2CCCCN2C(=O)CCCc2ccccc2)on1` (centres undefined) gave XiGFP reactiv inactive and E-selectin induc inactive.
`C[C@@H]1CN([C@H](C)CO)C(=O)c2cc(NC(=O)Cc3cn(C)c4ccccc34)ccc2O[C@@H]1CN(C)C` gave XiGFP reactiv inactive and E-selectin induc inactive.
`C[C@H]1CN([C@@H](C)CO)C(=O)c2cc(NC(=O)CCN3CCOCC3)ccc2O[C@H]1CN(C)Cc1ccc(C(F)(F)F)cc1` gave XiGFP reactiv inactive and E-selectin induc inactive.
Cc1ccc(NC(=O)Nc2ccc(F)c(Cl)c2)cc1 was read as XiGFP reactiv inactive and E-selectin induc inactive.
C[C@@H]1CN([C@H](C)CO)C(=O)c2cc(NC(=O)CCN3CCOCC3)ccc2O[C@@H]1CN(C)Cc1ccc(C(F)(F)F)cc1 was read as XiGFP reactiv inactive and E-selectin induc 178.
`CCOc1ccccc1N(CC(=O)NCCSc1ccccn1)S(=O)(=O)c1ccccc1` gave XiGFP reactiv inactive and E-selectin induc inactive.
Screening Cc1c(C(=O)N2CCN(S(=O)(=O)c3ccccc3)CC2)oc2ccccc12 returned XiGFP reactiv inactive and E-selectin induc inactive.
Screening O=S(=O)(c1ccccc1F)N1C[C@@H]2[C@H](c3ccccc31)[C@H](CO)N2Cc1ccc2c(c1)OCO2 returned XiGFP reactiv inactive and E-selectin induc inactive.
